# From PubChem BioAssay
# Only a selection was taken, and hits are over-represented in it overall.
# Dynein transport: blocks dynein driven cargo transport along microtubules; 3617.4 mouse cells, GR-EGFP nuclear translocation imaging; test concentration mostly 20 µM; stimulated with dexamethasone, 1 µM; stronger effect = lower value; AID 1381; z-score, hits read low; 0.47% of 220,000 active;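 active = plate z-score of nuclear minus cytoplasmic receptor signal below a set negative limit, without overly bright fluorescence or cell loss, cut at about -3.5 in these data, passing the limit was not always enough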;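 note: z-score of nuclear minus cytoplasmic ring GR-EGFP intensity difference per well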
#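 Also added: dexamethasone, 1.0 µM final. Medium: tet-free, stripped-serum medium. Detection: fixed, Hoechst-stained cells imaged at 10x for EGFP. Read-out: nuclear-to-cytoplasmic GR-EGFP distribution per well. Times: induction 48 h, compound 1 h, agonist 30 min.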
# KCC2 mod: modulators of human KCC2 chloride dependent transport; 2.2% of 190,000 active; AID 1456; B-score of Tl+ flux slope (higher = more flux/activation; lower = inhibition) at 10 µM; KCC2 cells, thallium flux FluoZin-2 fluorescence;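 active = thallium flux slope and its plate-corrected score both differing from the plate sample mean at a set confidence after two filtering rounds, in either direction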;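 note: slope of fluorescence scaled to starting intensity during 10 to 20 s after thallium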
# V-ATPase pHluor: alters yeast V-ATPase proton transport; S. cerevisiae, pHLuorin cytosolic pH fluorescence; 0.37% of 350,000 active; response, % at 10 µM; in the data active = response mostly above about 7.3%, no sharp cut-off; inactive = mostly below about 5.4%; note: actives read high
# p-CIP stab down: compounds decreasing mouse p/CIP protein stability | Q05BA5 | F442A p/CIP-EGFP cells, EGFP fluorescence, 16 h | decrease of EGFP signal, % at 10 µM | 0.01% of 290,000 active | AID 1984;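 active = EGFP signal decrease of at least 30% at 10 µM or well 3 SD below plate mean, unless failing retest; inactive = the rest, including hits failing retest or dose response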
# ABCB6 inh 2: blocks the human ABCB6 transporter; K562-ABCB6 porphyrin accumulation, flow cytometry, 1 h; stronger effect = lower value; 0.19% of 360,000 active; fluorescence ratio to DMSO, % at 10 µM; AID 602162; Q9NP58;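 active = fluorescence ratio to DMSO below 75%, the collection mean minus 3 SD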;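 note: signal is porphyrin accumulated inside mitochondria; 100% equals median channel fluorescence of DMSO control wells; lower ratio means ABCB6 inhibition with less porphyrin fluorescence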
# Target sequence (Q9NP58 whole entry, looked up): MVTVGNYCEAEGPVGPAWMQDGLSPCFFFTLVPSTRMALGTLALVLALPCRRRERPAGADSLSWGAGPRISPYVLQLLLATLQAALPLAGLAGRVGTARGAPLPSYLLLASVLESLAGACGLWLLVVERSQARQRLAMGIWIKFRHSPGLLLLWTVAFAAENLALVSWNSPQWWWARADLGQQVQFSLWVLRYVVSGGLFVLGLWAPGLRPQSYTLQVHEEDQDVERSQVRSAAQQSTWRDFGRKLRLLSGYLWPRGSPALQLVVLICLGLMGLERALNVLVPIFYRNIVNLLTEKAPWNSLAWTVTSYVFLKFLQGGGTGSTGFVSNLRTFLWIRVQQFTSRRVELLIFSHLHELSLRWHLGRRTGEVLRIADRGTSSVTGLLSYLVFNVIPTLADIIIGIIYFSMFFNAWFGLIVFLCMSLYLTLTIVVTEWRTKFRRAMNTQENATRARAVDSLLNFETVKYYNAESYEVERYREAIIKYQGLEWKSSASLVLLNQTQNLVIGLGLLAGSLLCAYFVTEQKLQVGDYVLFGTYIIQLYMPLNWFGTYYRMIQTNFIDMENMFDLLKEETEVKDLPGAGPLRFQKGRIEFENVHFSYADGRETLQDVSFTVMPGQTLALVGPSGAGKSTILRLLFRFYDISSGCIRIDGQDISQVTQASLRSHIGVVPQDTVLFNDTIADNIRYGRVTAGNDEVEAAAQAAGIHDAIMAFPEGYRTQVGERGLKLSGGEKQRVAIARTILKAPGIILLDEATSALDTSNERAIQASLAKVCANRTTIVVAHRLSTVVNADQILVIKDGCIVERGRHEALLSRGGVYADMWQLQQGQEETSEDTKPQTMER
# VATPase regulator: regulators of yeast V-ATPase proton transport. shares compounds with V-ATPase pHluor. S. cerevisiae pHLuorin cytosolic pH. response, % at 10 µM. 2% of 980 active; in the data active = response above about 24%;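 note: plate controls were vehicle wells for no effect and positive control wells for full effect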
# * hit, by the source's call; i = inactive; / = no result given.
SMILES,Dynein transport,KCC2 mod,V-ATPase pHluor,p-CIP stab down,ABCB6 inh 2,VATPase regulator
C[C@H](c1ccccc1)n1nnc(COCc2ccccc2)c1C#CCOCc1ccccc1,-0.0083,-0.16,9.9*,-14,102,1
COc1cccc(OCC(=O)NNC(=O)Cc2cccs2)c1,-0.071,0.36,14*,9,92,0
CC1CCCCN1S(=O)(=O)c1coc(C(N)=O)c1 (stereo not given),0.57,-0.62,7.0*,-16,104,3
O=C(NCCC1=CCCCC1)C1CCCN(S(=O)(=O)c2cccc3cccnc23)C1 (stereo not given),0.54,/,7.3*,4,98,0
CN1CCN(C(=O)CN(CCc2ccccc2)S(C)(=O)=O)CC1,-0.73,0.57,11*,4,103,1
CCc1sc(C(=O)NCc2ccco2)cc1C,/,/,12*,3,92,2
CC(O)CNc1ncnc2cc(-c3ccc(F)cc3)sc12 (stereo not given),/,/,-1,-4,96,/
Cn1c2ccccc2c(=O)c2c(=O)n(-c3ccc(F)cc3)c(-c3cccs3)nc21,0.8,-0.056,-3,6,93,/
CN(C)c1ccc(-c2ccnc3c2CC(C)(C(=O)NCc2cccc(Cl)c2)O3)cc1 (stereo not given),/,/,/,/,96,/
Cc1cc(CN2CCCC(CNC(=O)c3ccc(F)cc3)C2)cc(C)c1O (stereo not given),0.17,-0.12,-6,-9,94,/
CN1OC[C@@H]2CN(Cc3cc(Cl)cc(Cl)c3)[C@H](c3cccc(Br)c3)C[C@@H]21,/,/,-2,/,99,/
C/C(=N\Nc1ccccn1)c1cccs1,-0.59,0.79,21*,2,97,3
COc1ccc(NC(=O)CSc2cccc3cccnc23)c(OC)c1,0.14,-1,0,-10,97,/
CC1CCCCC1NC(=O)CCn1c(=S)[nH]c2ccccc2c1=O (stereo not given),/,/,3,/,96,/
C=CCn1c(SCC(=O)Nc2c(C)n(C)n(-c3ccccc3)c2=O)nc2scc(-c3ccccc3)c2c1=O,0.17,-0.45,13*,-2,86,1
O=C(CCC(=O)c1ccc(F)cc1)Nc1cc(Cl)cc(Cl)c1,-0.41,-1.5,-1,-9,97,1
COc1cccc(-c2nc(CS(=O)CC(=O)O)c(C)o2)c1 (stereo not given),-0.61,1,0,-9,99,/
COC(=O)c1ccc(-n2c(C)cc(C(=O)CSc3cccc[n+]3[O-])c2C)cc1,-0.27,-0.021,12*,-3,102,0
COc1ccc(/C=C2\C(=O)NCC(=O)N2C)cc1,/,/,253*,1,414,6
O=C(c1ccc([N+](=O)[O-])o1)N1CCN(c2nc3c(F)cc(F)cc3s2)CC1,/,/,31*,/,96,40*
N#Cc1nc(Cc2ccccc2)oc1NCc1cccnc1,-0.91,0.097,-4,15,102,/
COc1ccc(NC(=O)C2Cc3c(-c4ccccc4Oc4ccccc4)ccnc3O2)cc1 (stereo not given),/,/,/,/,96,/
CCC/C=C/c1ccc(CN2C(CC(C)C)C(=O)N(Cc3cn(CCC4OCCO4)nn3)CCS2(=O)=O)cc1 (stereo not given),/,/,9.2*,/,93,-3
CNC(=O)COC(=O)/C=C/c1cccs1,-0.21,0.33,9.0*,-2,96,1
COc1cccc(S(=O)(=O)N(C)C[C@@H]2OCc3cnnn3CCCC(=O)N([C@H](C)CO)C[C@@H]2C)c1,/,/,7.5*,/,103,1
SMILES,Dynein transport,KCC2 mod,V-ATPase pHluor,p-CIP stab down,ABCB6 inh 2,VATPase regulator
CCN(CC)C(=O)C1=C(C)N(Cc2ccccc2)C(=O)C(CC(=O)NC2CCCC2)C1 (stereo not given),/,/,7.1*,/,93,-1
CCCCCC(=O)Nc1ccc(Cl)cn1,-0.16,0.051,0,-7,98,/
Cc1cc(NC(=O)/C=C/c2ccc(F)cc2)n(-c2nc3ccccc3[nH]2)n1,-0.59,1,8,6,93,/
O=C(Nc1cccc(C(=O)O)c1)/C(=C\c1ccc2c(c1)OCO2)NC(=O)c1ccc(Br)o1,0.57,0.019,7.5*,3,101,4
CCCCCn1nc(C(=O)N(CCOC)c2c(N)n(CCCC)c(=O)[nH]c2=O)c2ccccc2c1=O,/,/,13*,/,100,-2
COc1cccc2c1nc(C)c1cc(C)oc12,3.5,0.26,11*,-12,97,-4
O=C(C(=O)N(Cc1ccccc1)Cc1ccccc1)c1c(-c2ccccc2)[nH]c2ccccc12,/,/,0,/,99,/
O=C(N/N=C/c1cc(Cl)cc(Cl)c1O)c1ccncc1,0.2,i,1,-15,101,/
CCC(C(=O)Nc1nc(C)c(C(=O)OC)s1)c1ccccc1 (stereo not given),0.022,0.62,-2,-15,91,/
CCOc1ccc(OCC)c(NC(=O)C2CCN(S(=O)(=O)c3ccc4c(c3)CC(C)N4C(C)=O)CC2)c1 (stereo not given),/,/,-5,-4,100,/
COc1cc(NC(=O)C2CCCN2S(=O)(=O)c2ccc3c(c2)CC(C)N3C(C)=O)cc(OC)c1 (stereo not given),/,/,8.5*,-7,94,0
CSc1cccc(CNC(=O)C2CCC(=O)N(CCCN3CCCC3=O)C2)c1 (stereo not given),/,/,-5,-16,95,/
CCN1CCCC1CNC(=O)c1cc(S(=O)(=O)N(C)C)ccc1Cl (stereo not given),/,/,5,3,93,/
COC/C=C/C1=CC2=CC(=O)C(C)(OC(=O)c3cnc4ccccc4n3)C(=O)C2=CN1CC1CC1 (stereo not given),/,/,-4,/,99,/
NC(=S)N/N=C\c1c(OCc2ccccc2Cl)ccc2ccccc12,0.83,-0.019,-3,3,94,/
CC(C)(C)Cc1c(-c2ccco2)nc2ccc(Cl)cn12,/,/,/,/,108,/
Cc1cccnc1C1=NOC(Cc2ccccc2)C(=O)N1C (stereo not given),/,/,/,/,103,/
O=[N+]([O-])c1ccc(CN2[C@H](COCc3ccccc3)[C@@H](N3CCCC3)CS2(=O)=O)cc1,/,/,/,/,96,/
COc1ccc(-c2cc(C(=O)N3CCc4ccccc4C3)no2)cc1,0.13,-1.9,-3,1,97,/
COc1ccc(C(C)(O)c2nc(-c3csc4ccccc34)cs2)cc1 (stereo not given),/,/,/,/,89,/
CC(C)CC1C(=O)N(Cc2cn(CCC3OCCCO3)nn2)CCS(=O)(=O)N1Cc1ccc(-c2ccc(F)cc2)cc1 (stereo not given),/,/,5.5*,/,102,0
CCC(C)NCCOCCOc1ccc(C)cc1Br (stereo not given),-0.062,1,36*,-10,99,1
O=C(Cn1c(CO)nc2ccccc21)NCCc1ccccc1,-0.93,-1.3,8.1*,-4,109,1
